{"data": "Measurements pooled from the literature", "ADRA1A": "Alpha-1A adrenergic receptor (ADRA1A, Homo sapiens, UniProt P35348)", "SQLE": "Squalene monooxygenase (SQLE, Homo sapiens, UniProt Q14534)", "note": "Lines come from different studies, so protocols differ."}
{"Compound": "Nc1ccn(C[C@@H](CO)OCP(=O)(O)O)c(=O)n1", "target": "Solute carrier family 22 member 6 (SLC22A6, Homo sapiens, UniProt Q4U2R8, S231A)", "assay": "transporter uptake, inhibitor, fluorescence", "endpoint": "IC50", "result": "344 µM"}
{"Compound": "Cc1ccc(N2CCN(Cc3cccnc3Oc3ccc(-c4c(C)c(=O)[nH]c(=O)n4C)c(C)c3)CC2)cc1C", "target": "ADRA1A", "assay": "ligand displacement, radioligand", "endpoint": "Ki", "result": "3.42 µM"}
{"Compound": "CC(C)C[C@H](NC(=O)[C@H](Cc1ccccc1)NC(=O)c1cnccn1)B(O)O", "target": "ATP-dependent Clp protease proteolytic subunit, mitochondrial (CLPP, Homo sapiens, UniProt Q16740)", "assay": "binding", "endpoint": "Kd", "result": "45000 nM"}
{"Compound": "O=C[C@H](O)[C@@H](O)[C@H](O)[C@H](O)COP(=O)(O)O", "target": "Hexokinase HKDC1 (Homo sapiens, UniProt Q2TB90)", "assay": "enzyme activity, inhibitor, absorbance", "endpoint": "Ki", "result": "> 1000 µM"}
{"Compound": "Cc1cc(Oc2ncccc2CN2CCN(c3ccccc3C#N)CC2)ccc1-c1c(C)c(=O)[nH]c(=O)n1C", "target": "ADRA1A", "assay": "ligand displacement, radioligand", "endpoint": "Ki", "result": "1.21 µM"}
{"Compound": "CN(C)C(=O)c1cc2cnc(Nc3ccc(C(=O)NCCCCCCOc4cccc5c4C(=O)N(C4CCC(=O)NC4=O)C5=O)cc3)nc2n1C1CCCC1 (centres unmarked)", "target": "High affinity nerve growth factor receptor (NTRK1, Homo sapiens, UniProt P04629)", "assay": "binding, competition with immobilised ligand", "endpoint": "Kd", "result": "< 200 nM"}
{"Compound": "Cc1cc2nc3c(=O)[nH]c(=O)nc-3n(C[C@H](O)[C@H](O)[C@H](O)COP(=O)(O)OP(=O)(O)OC[C@H]3O[C@@H](n4cnc5c(N)ncnc54)[C@H](O)[C@@H]3O)c2cc1C", "target": "Dihydrolipoyl dehydrogenase, mitochondrial (DLD, Homo sapiens, UniProt P09622)", "assay": "binding, SPR", "endpoint": "Kd", "result": "1270 nM"}
{"Compound": "Cc1cc(Oc2ncccc2CN2CCN(C(c3ccccc3)c3ccccc3)CC2)ccc1-c1c(C)c(=O)[nH]c(=O)n1C", "target": "ADRA1A", "assay": "ligand displacement, radioligand", "endpoint": "Ki", "result": "0.885 µM"}
{"Compound": "NC(=O)c1ccc[n+]([C@@H]2O[C@H](COP(=O)([O-])OP(=O)(O)OC[C@H]3O[C@@H](n4cnc5c(N)ncnc54)[C@H](O)[C@@H]3O)[C@@H](O)[C@H]2O)c1", "target": "Dihydrolipoyl dehydrogenase, mitochondrial (DLD, Homo sapiens, UniProt P09622, K430Q)", "assay": "binding, SPR", "endpoint": "Kd", "result": "1140 nM"}
{"Compound": "O=C(O)[C@H]1O[C@@H](Oc2cc3oc(-c4ccccc4)cc(=O)c3c(O)c2O)[C@H](O)[C@@H](O)[C@@H]1O", "target": "SQLE", "assay": "enzyme activity, inhibitor", "endpoint": "Ki", "result": "1.75 µM"}
{"Compound": "CC(=O)c1ccc2c(c1)N(CCCN1CCC(CCO)CC1)c1ccccc1S2", "target": "SQLE", "assay": "enzyme activity, inhibitor", "endpoint": "Ki", "result": "0.68 µM"}
